The target in data set [1] is T1, Heat shock protein HSP 90-beta/Hsp90 co-chaperone Cdc37 (Homo sapiens, UniProt P08238+Q16543). Kind of data set: Disruption of His-tagged full length HSP90 (unknown origin)/GST-tagged Cdc37 (unknown origin) at 50 uM measured after 1 hr by HTRF method. Format: protein-complex assay. The essentials: (§1)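 HTRF in PBS with […], pH 7.3: His-tagged full-length Hsp90 and GST-tagged Cdc37 (each 250 nM final) with compound, 37 °C for 1 h. Anti-GST-Cryptate and anti-6His-XL665 then added for 0.5 h at 37 °C. Time-resolved fluorescence read at ex 320 nm, em 665/620 nm; ratio (665/620) × 10 000.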
T1 sequence (P08238 whole entry): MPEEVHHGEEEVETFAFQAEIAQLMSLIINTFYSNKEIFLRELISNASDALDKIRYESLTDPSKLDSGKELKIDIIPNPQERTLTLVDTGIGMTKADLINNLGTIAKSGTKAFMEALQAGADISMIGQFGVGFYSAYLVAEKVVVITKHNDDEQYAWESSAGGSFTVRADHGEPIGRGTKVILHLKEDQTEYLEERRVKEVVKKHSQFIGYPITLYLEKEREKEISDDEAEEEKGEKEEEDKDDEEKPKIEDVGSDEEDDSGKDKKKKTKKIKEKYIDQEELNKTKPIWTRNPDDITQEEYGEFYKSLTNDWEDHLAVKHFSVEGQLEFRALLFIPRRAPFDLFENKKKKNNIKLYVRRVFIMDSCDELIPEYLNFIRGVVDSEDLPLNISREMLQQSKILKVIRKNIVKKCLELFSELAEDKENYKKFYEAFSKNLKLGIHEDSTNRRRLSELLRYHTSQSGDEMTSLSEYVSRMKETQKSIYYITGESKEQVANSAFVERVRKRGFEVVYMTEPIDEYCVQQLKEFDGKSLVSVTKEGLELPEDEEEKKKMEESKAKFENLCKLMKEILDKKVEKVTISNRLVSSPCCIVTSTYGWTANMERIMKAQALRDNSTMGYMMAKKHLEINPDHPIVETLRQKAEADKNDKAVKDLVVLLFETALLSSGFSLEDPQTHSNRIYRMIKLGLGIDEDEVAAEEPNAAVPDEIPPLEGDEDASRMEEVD
T1 sequence (Q16543 whole entry): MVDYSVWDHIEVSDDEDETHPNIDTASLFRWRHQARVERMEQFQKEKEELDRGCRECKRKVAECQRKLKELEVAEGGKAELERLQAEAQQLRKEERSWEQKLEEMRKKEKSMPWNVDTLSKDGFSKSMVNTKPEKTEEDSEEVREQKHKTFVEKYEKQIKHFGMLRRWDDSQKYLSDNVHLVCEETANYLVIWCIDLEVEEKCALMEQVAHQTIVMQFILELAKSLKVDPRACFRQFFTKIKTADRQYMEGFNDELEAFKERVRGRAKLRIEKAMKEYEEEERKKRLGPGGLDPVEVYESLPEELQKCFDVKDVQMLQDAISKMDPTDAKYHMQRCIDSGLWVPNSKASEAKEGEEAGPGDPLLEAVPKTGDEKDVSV

The test system of data set [2] is A549. Description: cells. The following applies: Homo sapiens, A549, 48 h.
The subject of data set [3] is MDA-MB-231. Description: cells. The following applies: Homo sapiens, MDA-MB-231, 48 h.
In data set [4] the test system is KB. Kind of data set: cells. The following applies: Homo sapiens, 48 h.
In data set [5] the test system is MCF7. Kind of data set: cells. As to conditions: Homo sapiens, MCF7, 48 h.
Data set [6] is described as follows: Cytotoxicity against human mesenchymal bone marrow stem cells measured after 48 hrs by MTT assay. Format: toxicity, cell-based.
Data set [7] in a line: Toxicity in nude mouse xenografted with human MDA-MB-231 cells assessed as decrease of body weight at 10 mg/kg, po measured after 26 days. Format: organism-based. The following applies: in vivo, 624 h, time 26 day. A digest of the protocol: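 Female athymic nude mice, 5−6 weeks old, carrying MDA-MB-231 xenografts; randomized at about 100 mm³ tumor volume, n = 6 per group. Groups were vehicle, carboplatin 10 mg/kg, celastrol 10 mg/kg and test compound 10 mg/kg oral. Body weight tracked from day 16 to day 26; blood counts taken on the last day.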
For orientation: Xenograft models place foreign cells or tissue in a host animal.

Data set [8] in a line: Toxicity in nude mouse xenografted with human MDA-MB-231 cells assessed as decrease of white blood cells at 10 mg/kg, po measured after 26 days. The following applies: in vivo, 624 h, time 26 day. It counts as organism-based. The essentials:
(§2)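 Female athymic nude mice (5–6 weeks) bore MDA-MB-231 xenografts and were randomized (n = 6) at a mean tumor volume of about 100 mm³. They received 10 mg/kg orally, with vehicle and carboplatin (10 mg/kg) groups. On the final day of administration, a routine blood examination counted white blood cells, red blood cells and platelets, compared against vehicle.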

Data set [9] in a line: Toxicity in nude mouse xenografted with human MDA-MB-231 cells assessed as decrease of red blood cells at 10 mg/kg, po measured after 26 days. It counts as organism-based. The following applies: in vivo, 624 h, time 26 day. A digest of the protocol: as §2
Data set [10] can be described thus: Toxicity in nude mouse xenografted with human MDA-MB-231 cells assessed as decrease of platelets at 10 mg/kg, po measured after 26 days. Format: organism-based. The following applies: in vivo, 624 h, time 26 day. A digest of the protocol:
as §2

Data set [11] in a line: Toxicity in nude mouse xenografted with human MDA-MB-231 cells assessed as damage to liver at 10 mg/kg, po measured after 26 days by Hand E staining method. It counts as organism-based. As to conditions: in vivo, 624 h, time 26 day. A digest of the protocol: (§3)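 Female athymic nude mice (5–6 weeks) bore MDA-MB-231 xenografts and were randomized (n = 6) once tumors averaged about 100 mm³. They were dosed orally at 10 mg/kg, alongside vehicle and carboplatin (10 mg/kg) groups. On the last day of administration, heart, liver, lungs and kidneys were examined by HE staining.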

A short description of data set [12]: Toxicity in nude mouse xenografted with human MDA-MB-231 cells assessed as damage to heart at 10 mg/kg, po measured after 26 days by Hand E staining method. Format: organism-based. The following applies: in vivo, 624 h, time 26 day. A digest of the protocol: as §3
Data set [13] is described as follows: Toxicity in nude mouse xenografted with human MDA-MB-231 cells assessed as damage to lungs at 10 mg/kg, po measured after 26 days by Hand E staining method. Format: organism-based. The following applies: in vivo, 624 h, time 26 day. The essentials: as §3
Data set [14] can be described thus: Toxicity in nude mouse xenografted with human MDA-MB-231 cells assessed as damage to kidney at 10 mg/kg, po measured after 26 days by Hand E staining method. It counts as organism-based. As to conditions: in vivo, 624 h, time 26 day. The essentials: as §3
The target of data set [15] is T1, Heat shock protein HSP 90-beta/Hsp90 co-chaperone Cdc37. Kind of data set: Disruption of His-tagged full length HSP90 (unknown origin)/GST-tagged Cdc37 (unknown origin) measured after 1 hr by HTRF method. Format: protein-complex assay. The essentials: as §1
A general note: Time-resolved FRET reads energy transfer from a long-lived donor to a nearby acceptor.

Data set [16] has as its system HUVEC. Kind of data set: Antimigratory activity against human HUVEC cells assessed as inhibition of cell migration at 0.1 uM measured after 12 to 24 hrs by wound scratch assay. It counts as functional, cell-based. As to conditions: time 12-24 hrs. A digest of the protocol: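 HUVEC monolayers were scratched and treated, with wound closure imaged at 0, 12 and 24 h. Migration was quantified as a migration ratio relative to 0 h.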

Calls of active or inactive are those of the source. No cut-off for these calls is given here.

Turning to `COC(=O)[C@]1(C)CC[C@]2(C)CC[C@]3(C)C4=CC=C5C(=CC(=O)C(O)=C5C)[C@]4(C)CC[C@@]3(C)[C@@H]2C1` [PRISTIMERIN], the inhibition (as a rule, the relative decrease from the control value, in per cent) in data set [1] was found to be 83.1%. Moreover, the IC50 (as a rule, the concentration that gives 50% inhibition) was determined as 1.1 µM in [2], 0.8 µM in [3], 0.9 µM in [4] and 0.9 µM in [5].
In [1], `CC1=C(O)C(=O)C=C2C1=CC=C1[C@@]2(C)CC[C@@]2(C)[C@@H]3C[C@](C)(C(=O)OCCC(C)C)CC[C@]3(C)CC[C@]12C` had an inhibition of 87.8%. Further, the IC50 turned out to be 4.2 µM in data set [2], 1.1 µM in data set [3], 1.9 µM in [4] and 2 µM in data set [5].
In [6], `C#CCOC(=O)[C@]1(C)CC[C@]2(C)CC[C@]3(C)C4=CC=C5C(=CC(=O)C(OC(=O)N6CCC(N7CCCCC7)CC6)=C5C)[C@]4(C)CC[C@@]3(C)[C@@H]2C1` gave an IC50 at 48 h of 2.8 µM. Besides, the Activity result in data set [7] is listed as “Toxic”; in [8], “Non-Toxic”; in [9], “Non-Toxic”; in [10] it was “Non-Toxic”; in data set [11], “Non-Toxic”; in data set [12], “Non-Toxic”. For the same molecule, the Activity entry in data set [13] and in [14] was “Non-Toxic” throughout. In data set [3], this molecule gave a half-inhibitory concentration (IC50) of 0.2 µM.
`C=CCOC(=O)[C@]1(C)CC[C@]2(C)CC[C@]3(C)C4=CC=C5C(=CC(=O)C(O)=C5C)[C@]4(C)CC[C@@]3(C)[C@@H]2C1` yielded an inhibition in data set [1] of 89.9%. For the same molecule, the IC50 in [2] turned out to be 0.8 µM; in data set [3], 0.8 µM; in data set [4], 0.3 µM; in data set [5] it was 0.4 µM.
Molecule `CC1=C(O)C(=O)C=C2C1=CC=C1[C@@]2(C)CC[C@@]2(C)[C@@H]3C[C@](C)(C(=O)OCc4cccc(C)c4)CC[C@]3(C)CC[C@]12C` came in with an IC50 in data set [15] of 6.2 µM.
Consider `CC1=C(O)C(=O)C=C2C1=CC=C1[C@@]2(C)CC[C@@]2(C)[C@@H]3C[C@](C)(C(=O)O)CC[C@]3(C)CC[C@]12C` [CELASTROL], for which the inhibition in data set [1] worked out at 82.3%. Moreover, the IC50 at 48 h in data set [6] is 0.7 µM. The Activity entry in data set [8], in data set [9], in data set [10], in data set [11], in [12] and in [13] was “Toxic” throughout. Moreover, the Activity result in [14] is reported as “Toxic”. The result in [16] was inactive. For the same molecule, the IC50 in data set [2] was determined as 1.8 µM; in data set [3], 0.9 µM; in [4] it was 1.7 µM; in [5] it was 1.2 µM.
In the case of `COCCOC(=O)[C@]1(C)CC[C@]2(C)CC[C@]3(C)C4=CC=C5C(=CC(=O)C(O)=C5C)[C@]4(C)CC[C@@]3(C)[C@@H]2C1`, in data set [15], half-maximal inhibition (IC50) was put at 6.7 µM.
Regarding `CCCCOC(=O)[C@]1(C)CC[C@]2(C)CC[C@]3(C)C4=CC=C5C(=CC(=O)C(O)=C5C)[C@]4(C)CC[C@@]3(C)[C@@H]2C1`, the inhibition in [1] is 86%. Also, the IC50 in data set [2] came to 1.3 µM; in data set [3] it was 0.9 µM; in data set [4] it was 0.6 µM; in data set [5], 0.6 µM.
With `CCCOC(=O)[C@]1(C)CC[C@]2(C)CC[C@]3(C)C4=CC=C5C(=CC(=O)C(O)=C5C)[C@]4(C)CC[C@@]3(C)[C@@H]2C1`, the inhibition in data set [1] worked out at 87.4%. Besides, the IC50 in data set [2] was determined as 1.1 µM; in data set [3], 0.8 µM; in data set [4], 0.6 µM; in data set [5], 0.5 µM.
In the case of `CC1=C(O)C(=O)C=C2C1=CC=C1[C@@]2(C)CC[C@@]2(C)[C@@H]3C[C@](C)(C(=O)OCCBr)CC[C@]3(C)CC[C@]12C`, the inhibition in data set [1] was 86.3%. The IC50 in data set [2] is 1.6 µM; in data set [3], 0.1 µM; in data set [4], 1 µM; in data set [5], 1.1 µM.
As for `CC1=C(O)C(=O)C=C2C1=CC=C1[C@@]2(C)CC[C@@]2(C)[C@@H]3C[C@](C)(C(=O)OCc4ccccc4C)CC[C@]3(C)CC[C@]12C`, in data set [15], the IC50 was found to be 10 µM.
For the molecule `CCOC(=O)[C@]1(C)CC[C@]2(C)CC[C@]3(C)C4=CC=C5C(=CC(=O)C(O)=C5C)[C@]4(C)CC[C@@]3(C)[C@@H]2C1`, in data set [1], the inhibition came to 85.7%. For the same molecule, the IC50 in [2] amounted to 1.7 µM; in data set [3], 0.7 µM; in data set [4], 1 µM; in [5], 1 µM.
In [15], `C#CCOC(=O)[C@]1(C)CC[C@]2(C)CC[C@]3(C)C4=CC=C5C(=CC(=O)C(O)=C5C)[C@]4(C)CC[C@@]3(C)[C@@H]2C1` yielded an IC50 of 1.7 µM.
Molecule `CC1=C(O)C(=O)C=C2C1=CC=C1[C@@]2(C)CC[C@@]2(C)[C@@H]3C[C@](C)(C(=O)OCc4ccccc4)CC[C@]3(C)CC[C@]12C` yielded an inhibition in data set [1] of 90.1%. Moreover, the IC50 in data set [15] was 2.4 µM; in [2], 1.3 µM; in data set [3], 0.4 µM; in data set [4], 0.6 µM; in data set [5], 0.7 µM. In data set [6], this molecule registered an IC50 at 48 h of 1 µM.
`CC1=C(O)C(=O)C=C2C1=CC=C1[C@@]2(C)CC[C@@]2(C)[C@@H]3C[C@](C)(C(=O)OCC4CCCCC4)CC[C@]3(C)CC[C@]12C`: in data set [15], the IC50 was determined as 2.9 µM.
In data set [1], `COCCCOC(=O)[C@]1(C)CC[C@]2(C)CC[C@]3(C)C4=CC=C5C(=CC(=O)C(O)=C5C)[C@]4(C)CC[C@@]3(C)[C@@H]2C1` showed an inhibition of 88.8%. The IC50 worked out at 1 µM in data set [2], 0.4 µM in [3], 0.6 µM in data set [4] and 0.6 µM in data set [5].
For `CC1=C(O)C(=O)C=C2C1=CC=C1[C@@]2(C)CC[C@@]2(C)[C@@H]3C[C@](C)(C(=O)OCCCl)CC[C@]3(C)CC[C@]12C`, the inhibition in data set [1] worked out at 87%. The IC50 in data set [2] was found to be 6.3 µM; in data set [3], 0.8 µM; in data set [4], 1.9 µM; in data set [5] it was 1.8 µM.

Source of the values: ChEMBL document CHEMBL5230144, “Synthesis and Biological Evaluation of Celastrol Derivatives with Improved Cytotoxic Selectivity and Antitumor Activities” (J Nat Prod, 2021).
